The results in this text go back to ChEMBL document CHEMBL3297739 (J Med Chem, 2014).

Series [1] can be described thus: Cytotoxicity against human SH-SY5Y cells assessed as LDH release after 48 hrs (reference value: 0%). The class given is cell-based. Summed up:
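SH-SY5Y neuroblastoma cells were grown in serum for 5 days, then exposed to inhibitor (1–500 nM range). LDH activity in the medium was measured with a commercial kit. Values are % activity relative to untreated cells, which were set to 0%.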

For series [2], the target named is T1, Farnesyl pyrophosphate synthase (Homo sapiens, UniProt P14324).
T1 sequence (P14324 whole entry): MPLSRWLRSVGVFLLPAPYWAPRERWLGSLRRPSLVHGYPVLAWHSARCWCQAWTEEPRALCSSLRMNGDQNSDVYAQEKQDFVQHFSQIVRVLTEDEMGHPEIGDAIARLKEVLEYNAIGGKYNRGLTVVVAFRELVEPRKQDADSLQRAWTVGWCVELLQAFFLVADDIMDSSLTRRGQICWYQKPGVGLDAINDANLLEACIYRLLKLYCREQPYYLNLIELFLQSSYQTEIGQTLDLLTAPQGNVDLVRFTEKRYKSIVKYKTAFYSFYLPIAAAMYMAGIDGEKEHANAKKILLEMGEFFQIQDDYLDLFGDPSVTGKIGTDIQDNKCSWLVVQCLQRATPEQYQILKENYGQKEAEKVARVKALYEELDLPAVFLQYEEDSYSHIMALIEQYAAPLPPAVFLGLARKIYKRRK
Briefly: Allosteric inhibition of human recombinant FPPS using GPP and [3H]IPP as substrate incubated with enzyme for 10 mins prior to substrate addition by liquid scintillation counting analysis.

A short description of series [3]: Dissociation constant, pKa of P(O)O-OH group of compound. The series is classed as physicochemical.
In series [4] the target is T2, Farnesyl pyrophosphate synthase (Homo sapiens) (UniProt P14324).
T2 sequence (whole entry): T1 sequence (P14324 whole entry)
Put plainly: Allosteric inhibition of human recombinant FPPS using GPP and [3H]IPP as substrate at 20 uM incubated with enzyme for 10 mins prior to substrate addition by liquid scintillation counting analysis.

Series [5] concerns the target T1, Farnesyl pyrophosphate synthase. Briefly: Binding affinity to human FPPS by […] in absence of Mg2+ ions. Summed up:
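ITC at 30 °C. One 1 μL ligand injection was followed by 18 injections of 2 μL. Heats of dilution from control titrations were subtracted.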
(In general: Isothermal titration calorimetry measures the heat released or taken up as one component is titrated into another.)

SMILES strings stand for the structures.

As to `O=P(O)(O)C(Nc1ncnc2sc(-c3ccc(OC4CC4)cc3)cc12)P(=O)(O)O`, in series [1], the Activity was -1%.

Usually IC50 stands for the concentration needed to halve the response being measured. Consider `O=P(O)(O)C(Cc1cccnc1)P(=O)(O)O`, for which the IC50 in series [2] was 0.033 µM.

Turning to `O=P(O)(O)C(Nc1cncc(-c2ccc(OC3CC3)cc2)c1)P(=O)(O)O`, the Activity in series [1] worked out at 0%.

As usually defined, the pKa is the negative logarithm of the acid dissociation constant. Higher therefore signals a group that holds its proton tightly. Turning to `Cc1ccc(-c2cc3c(CCP(=O)(O)O)ncnc3s2)cc1`, in series [2], the IC50 was determined as 26 µM. The molecule also registered a pKa in series [3] of 7.7.

`Cc1ccc(-c2cc3c(NC(c4ccccc4)P(=O)(O)O)ncnc3s2)cc1Cl` (centres undefined): the Activity in series [1] is reported as -7%. In series [2], the IC50 came out at 1.2 µM.

`O=C(O)Cn1c(C(=O)O)cc2ccc3ccccc3c21`: the Activity in series [1] is 3%.

Turning to `O=P(O)(O)CCc1cccnc1`, in series [2], the IC50 is greater than 800 µM.

As a reminder, the inhibition is the relative decrease from the control value, in per cent. As for `Cc1ccc(-c2cc3c(NCC(=O)O)ncnc3s2)cc1`, the IC50 in series [2] is greater than 20 µM. Further, the inhibition in series [4] amounted to 27%.

Usually Kd stands for the equilibrium constant for the complex coming apart. Take `Cc1ccc(-c2cc3c(NCP(=O)(O)O)ncnc3s2)cc1`: the pKa in series [3] turned out to be 6.8. Further, the Kd in series [5] stood at 9.2 µM.

Turning to `Cc1ccc(-c2cc3c(NCP(=O)(O)O)ncnc3s2)cc1Cl`, the IC50 in series [2] worked out at 3.3 µM.

As for `Cc1ccc(-c2cc3c(NCCP(=O)(O)O)ncnc3s2)cc1`, in series [2], the IC50 is greater than 20 µM. Also, the inhibition in series [4] stood at 40%.

As to `O.O=P(O)(O)C(O)(Cn1ccnc1)P(=O)(O)O` [ZOLEDRONIC ACID], the Activity in series [1] is given as 60%.

In series [5], `Cc1ccc(-c2cc3c(NC(P(=O)(O)O)P(=O)(O)O)ncnc3s2)cc1` yielded a Kd of 56 µM.

`O=P(O)(O)C(O)(Cc1cccnc1)P(=O)(O)O` [RISEDRONIC ACID]: the Activity in series [1] was found to be 60%.
